Results published in ChEMBL document CHEMBL4396920, “DL5050, a Selective Agonist for the Human Constitutive Androstane Receptor” (ACS Med Chem Lett, 2019).

How the values were obtained:
[1] = target: T1, Nuclear receptor subfamily 1 group I member 3 (Homo sapiens, UniProt Q14994); assay: Agonist activity at human CAR transfected in human HepG2 cells cotransfected with CYP2B6 incubated for 23 hrs by luciferase reported gene assay; format: cell-based
T1 sequence (Q14994 whole entry): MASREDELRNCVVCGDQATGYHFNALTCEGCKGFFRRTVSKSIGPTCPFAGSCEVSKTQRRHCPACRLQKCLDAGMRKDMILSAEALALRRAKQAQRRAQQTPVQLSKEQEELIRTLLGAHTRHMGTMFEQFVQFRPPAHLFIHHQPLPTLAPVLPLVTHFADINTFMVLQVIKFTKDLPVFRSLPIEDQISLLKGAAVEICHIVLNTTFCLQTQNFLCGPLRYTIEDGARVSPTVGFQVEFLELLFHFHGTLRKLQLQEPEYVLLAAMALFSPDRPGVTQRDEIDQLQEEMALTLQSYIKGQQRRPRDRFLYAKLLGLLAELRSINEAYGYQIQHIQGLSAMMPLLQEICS
Procedure, shortened: (§1)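 qHTS luciferase reporter assay in a double-stable HepG2-CYP2B6-hCAR line. EC50 and Emax (fold luciferase signal over vehicle/basal) derived by nonlinear regression; Emax/EC50 ratio computed from these. Mean ± SEM of at least three independent experiments in quadruplicate.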

[2] = target: T1, Nuclear receptor subfamily 1 group I member 3; assay: Ratio of Emax to EC50 for agonist activity at human CAR transfected in human HepG2 cells cotransfected with CYP2B6 by luciferase reporter gene assay; format: cell-based; procedure, shortened: as §1
HepG2 [3] = assay: Cytotoxicity against human HepG2 cells harbouring CYP2B6-hCAR gene assessed as reduction in cell viability at >10 uM incubated for 24 hrs by cell titer-Glo cell viability assay; format: ADME, cell-based; conditions: hepg2, 24 h
[4] = target: T2, Nuclear receptor subfamily 1 group I member 2 (Homo sapiens, UniProt O75469); assay: Agonist activity at human PXR transfected in human HepG2 cells cotransfected with CYP3A4 incubated for 23 hrs by luciferase reporter gene assay; format: cell-based
T2 sequence (O75469 whole entry): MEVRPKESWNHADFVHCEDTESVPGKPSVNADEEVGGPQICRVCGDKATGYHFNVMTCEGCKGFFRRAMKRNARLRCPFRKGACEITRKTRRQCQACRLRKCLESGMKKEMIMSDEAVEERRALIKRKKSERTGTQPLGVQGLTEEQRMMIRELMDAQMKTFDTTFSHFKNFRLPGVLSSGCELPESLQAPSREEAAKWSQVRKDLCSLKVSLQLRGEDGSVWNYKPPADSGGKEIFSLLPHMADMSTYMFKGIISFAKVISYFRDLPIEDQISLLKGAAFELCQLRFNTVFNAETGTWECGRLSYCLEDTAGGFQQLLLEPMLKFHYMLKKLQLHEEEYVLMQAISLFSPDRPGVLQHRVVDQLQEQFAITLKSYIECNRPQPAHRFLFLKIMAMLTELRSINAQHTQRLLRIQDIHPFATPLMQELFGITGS

[5] = target: T2, Nuclear receptor subfamily 1 group I member 2; assay: Ratio of Emax to EC50 for agonist activity at human PXR transfected in human HepG2 cells cotransfected with CYP3A4 by luciferase reporter gene assay; format: cell-based
[6] = target: T1, Nuclear receptor subfamily 1 group I member 3; assay: Agonist activity at human CAR in human primary hepatocytes assessed as increase in CYP2B6 gene expression incubated for 24 hrs by RT-PCR analysis; format: cell-based
Procedure, shortened: (§2)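 Hepatocytes from human liver donor HL-#151, treated with test compound at 0.5, 1 and 5 μM or vehicle; CITCO (0.5–5 μM), PB (1 mM) and RIF (10 μM) as references. CYP2B6 and CYP3A4 mRNA measured by RT-PCR and normalized to vehicle control. Mean ± SD of three independent experiments.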

[7] = target: T2, Nuclear receptor subfamily 1 group I member 2; assay: Agonist activity at human PXR in human primary hepatocytes assessed as slight increase in CYP3A4 gene expression at 0.5 to 5 uM incubated for 24 hrs by RT-PCR analysis; format: cell-based; procedure, shortened: as §2
HepG2 [8] = assay: Cytotoxicity against human HepG2 cells harbouring CYP2B6-hCAR gene assessed as cell viability at 92 uM incubated for 24 hrs by cell titer-Glo cell viability assay; format: ADME, cell-based; conditions: hepg2, 24 h
[9] = target: T1, Nuclear receptor subfamily 1 group I member 3; assay: Agonist activity at human CAR in human primary hepatocytes assessed as slight increase in CYP2B6 level at 0.5 to 5 uM incubated for 72 hrs by Western blot analysis; format: cell-based
Procedure, shortened: (§3)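 Hepatocytes from liver donor #151, given the same treatments as the mRNA study. CYP2B6 and CYP3A4 protein detected by immunoblotting; representative blots.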

[10] = target: T1, Nuclear receptor subfamily 1 group I member 3; assay: Agonist activity at human CAR in human primary hepatocytes assessed as increase in CYP2B6 gene expression at 1 mM incubated for 24 hrs by RT-PCR analysis; format: cell-based; conditions: 1000 µM
Procedure, shortened: (§4)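 Human primary hepatocytes from liver donor HL-#151 were treated with compound at 0.5, 1 or 5 μM, phenobarbital (1 mM), rifampicin (10 μM) or vehicle. CYP2B6 and CYP3A4 mRNA was measured by RT-PCR and normalized against vehicle control. Results are mean ± SD of three independent experiments.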

[11] = target: T2, Nuclear receptor subfamily 1 group I member 2; assay: Agonist activity at human PXR in human primary hepatocytes assessed as increase in CYP3A4 gene expression at 1 mM incubated for 24 hrs by RT-PCR analysis; format: cell-based; conditions: 1000 µM; procedure, shortened: as §4
[12] = target: T1, Nuclear receptor subfamily 1 group I member 3; assay: Agonist activity at human CAR in human primary hepatocytes assessed as increase in CYP2B6 gene expression at 0.5 to 5 uM incubated for 24 hrs by RT-PCR analysis; format: cell-based; procedure, shortened: as §2
[13] = target: T1, Nuclear receptor subfamily 1 group I member 3; assay: Agonist activity at human CAR in human primary hepatocytes assessed as increase in CYP2B6 level incubated for 72 hrs by Western blot analysis; format: cell-based; procedure, shortened: as §3
[14] = target: T2, Nuclear receptor subfamily 1 group I member 2; assay: Agonist activity at human PXR in human primary hepatocytes assessed as slight increase in CYP3A4 level at 0.5 to 5 uM incubated for 72 hrs by Western blot analysis; format: cell-based; procedure, shortened: as §3

## Clc1ccc(CO/N=C/c2c(-c3ccc4ccccc4c3)nc3occn23)c(Cl)c1
[1]; read-out: EC50
  EC50: 1500 nM
[2]
  Ratio: 2.3
HepG2 [3]
  Activity: Toxic

## CC1(C)CCC(C)(C)c2cc(-c3nc4sccn4c3/C=N/OCc3ccc(Cl)c(Cl)c3)ccc21
[1]; hepg2
  EC50: Not Active
HepG2 [3]
  Activity: Toxic
[4]
  EC50: 3600 nM
[5]
  Ratio: 0.64

## COc1ccc(-c2nc3sccn3c2/C=N/OCc2ccc(Cl)c(Cl)c2)cc1
[1]; read-out: EC50
  EC50: 490 nM
[2]
  Ratio: 4.9
HepG2 [3]
  Activity: Toxic

## CC(C)(C)c1ccc(-c2nc3sccn3c2/C=N/OCc2ccc(Cl)c(Cl)c2)cc1
[1]; read-out: EC50
  EC50: 2400 nM
[2]
  Ratio: 0.83
HepG2 [3]
  Activity: Toxic

## CCc1nc2sccn2c1/C=N/OCc1ccc(Cl)c(Cl)c1
[1]; read-out: EC50
  EC50: 2600 nM
[2]
  Ratio: 1.4
HepG2 [3]
  Activity: Toxic

## Cc1ccc(-c2nc3sccn3c2/C=N/OCc2ccc(Cl)c(Cl)c2)cc1
[1]; read-out: EC50
  EC50: 490 nM
[2]
  Ratio: 5.5
HepG2 [3]
  Activity: Toxic

## Clc1ccc(-c2nc3occn3c2/C=N/OCc2ccc(Cl)c(Cl)c2)cc1
[1]; read-out: EC50
  EC50: 410 nM
[2]
  Ratio: 10
[4]
  EC50: 1300 nM
[5]
  Ratio: 1.3
[6]
  Activity: Dose-dependent effect
[7]
  Activity: Active
HepG2 [8]
  Activity: Non-Toxic
[9]
  Activity: Active

## C(=N\OCc1ccc(Oc2ccccc2)cc1)/c1c(-c2ccc3ccccc3c2)nc2occn12
[1]; hepg2
  EC50: Not Active
HepG2 [3]
  Activity: Toxic
[4]
  EC50: 1100 nM
[5]
  Ratio: 1.6

## Clc1ccc(CO/N=C/c2c(-c3cccc4ccccc34)nc3sccn23)cc1Cl
[1]; read-out: EC50
  EC50: 940 nM
[2]
  Ratio: 2.3
HepG2 [3]
  Activity: Toxic

## Clc1ccc(CO/N=C/c2c(-c3ccc(C4CCCCC4)cc3)nc3sccn23)cc1Cl
[1]; read-out: EC50
  EC50: > 100000 nM
[2]
  Ratio: < 0.03
HepG2 [3]
  Activity: Toxic

## CC(C)c1ccc(-c2nc3sccn3c2/C=N/OCc2ccc(Cl)c(Cl)c2)cc1
[1]; read-out: EC50
  EC50: 590 nM
[2]
  Ratio: 5.1
HepG2 [3]
  Activity: Toxic

## Clc1ccc(CO/N=C/c2c(-c3ccccc3)nc3sccn23)cc1Cl
[1]; read-out: EC50
  EC50: 580 nM
[2]
  Ratio: 4
HepG2 [3]
  Activity: Toxic

## Clc1ccc(CO/N=C/c2c(-c3ccc4ccccc4c3)nc3occn23)cc1
[1]; read-out: EC50
  EC50: 990 nM
[2]
  Ratio: 4.2
HepG2 [3]
  Activity: Toxic

## Clc1ccc(CO/N=C/c2c(-c3ccc(-c4ccccc4)cc3)nc3sccn23)cc1Cl
[1]; hepg2
  EC50: Not Active
HepG2 [3]
  Activity: Toxic
[4]
  EC50: 57000 nM
[5]
  Ratio: 0.06

## N#Cc1ccc(-c2nc3sccn3c2/C=N/OCc2ccc(Cl)c(Cl)c2)cc1
[1]; read-out: EC50
  EC50: 3400 nM
[2]
  Ratio: 0.65
HepG2 [3]
  Activity: Toxic

## C(=N\OC1Cc2ccccc2C1)/c1c(-c2ccc3ccccc3c2)nc2occn12
[1]; read-out: EC50
  EC50: 980 nM
[2]
  Ratio: 3.8
HepG2 [3]
  Activity: Toxic

## Fc1ccc(-c2nc3sccn3c2/C=N/OCc2ccc(Cl)c(Cl)c2)cc1
[1]; read-out: EC50
  EC50: 670 nM
[2]
  Ratio: 3.9
HepG2 [3]
  Activity: Toxic

## Clc1cccc(-c2nc3sccn3c2/C=N/OCc2ccc(Cl)c(Cl)c2)c1
[1]; read-out: EC50
  EC50: 1100 nM
[2]
  Ratio: 2.1
HepG2 [3]
  Activity: Toxic

## CCC1(c2ccccc2)C(=O)NC(=O)NC1=O [PHENOBARBITAL]
[10]
  Activity: Active
[11]
  Activity: Active

## Clc1ccc(-c2nc3sccn3c2/C=N/OCc2ccc(Cl)c(Cl)c2)cc1
HepG2 [3]
  Activity: Toxic
[4]
  EC50: 990 nM
[12]
  Activity: Active

## Fc1c(F)c(F)c(CO/N=C/c2c(-c3ccc4ccccc4c3)nc3occn23)c(F)c1F
[1]; read-out: EC50
  EC50: 1700 nM
[2]
  Ratio: 1.8
HepG2 [3]
  Activity: Toxic

## Clc1ccc(CO/N=C/c2c(-c3ccc4ccccc4c3)nc3sccn23)cc1Cl
[1]; read-out: EC50
  EC50: 380 nM
[2]
  Ratio: 6.1
HepG2 [3]
  Activity: Toxic

## CC(C)(C)c1ccc(CO/N=C/c2c(-c3ccc4ccccc4c3)nc3occn23)cc1
[1]; read-out: EC50
  EC50: 7900 nM
[2]
  Ratio: 0.29
HepG2 [3]
  Activity: Toxic

## C(=N\OCc1ccccc1)/c1c(-c2ccc3ccccc3c2)nc2occn12
[1]; read-out: EC50
  EC50: 840 nM
[2]
  Ratio: 5.2
[4]
  EC50: 7300 nM
[5]
  Ratio: 1
HepG2 [8]
  Activity: Non-Toxic

## Clc1ccccc1CO/N=C/c1c(-c2ccc3ccccc3c2)nc2occn12
[1]; read-out: EC50
  EC50: 1100 nM
[2]
  Ratio: 3.5
HepG2 [3]
  Activity: Toxic

## Clc1ccc(CO/N=C/c2c(-c3ccc(Br)cc3)nc3sccn23)cc1Cl
[1]; read-out: EC50
  EC50: 480 nM
[2]
  Ratio: 5
HepG2 [3]
  Activity: Toxic

## COc1ccc(CO/N=C/c2c(-c3ccc4ccccc4c3)nc3occn23)cc1
[1]; read-out: EC50
  EC50: 4400 nM
[2]
  Ratio: 0.75
HepG2 [3]
  Activity: Toxic

## Clc1ccc(CO/N=C/c2c(-c3ccc4ccccc4c3)nc3occn23)cc1Cl
[1]; read-out: EC50
  EC50: 370 nM
[2]
  Ratio: 10
[4]
  EC50: 5900 nM
[5]
  Ratio: 0.37
[6]
  Activity: Dose-dependent effect
[7]
  Activity: Active
[13]
  Activity: Dose-dependent effect
[14]
  Activity: Active
HepG2 [8]
  Activity: Non-Toxic

## FC(F)(F)c1ccc(CO/N=C/c2c(-c3ccc4ccccc4c3)nc3occn23)cc1
[1]; read-out: EC50
  EC50: 470 nM
[2]
  Ratio: 6
[4]
  EC50: 2000 nM
[5]
  Ratio: 0.85
HepG2 [8]
  Activity: Non-Toxic

## FC(F)(F)c1ccc(-c2nc3sccn3c2/C=N/OCc2ccc(Cl)c(Cl)c2)cc1
[1]; read-out: EC50
  EC50: 880 nM
[2]
  Ratio: 2.6
HepG2 [3]
  Activity: Toxic
